Experimental data published in ChEMBL document CHEMBL5036380, “New Highly Potent NLRP3 Inhibitors: Furanochalcone Velutone F Analogues” (ACS Med Chem Lett, 2022).
Calls of active or inactive are those of the source. No cut-off for these calls is given here.

What was measured:
THP-1 [1] = assay: Effect on ASC oligomerization in LPS/nigericin stimulated human THP-1 cells assessed as ASC specks in LPS stimulation for 3 hrs followed by pretreatment for 40 min before induced with nigericin for 40 min by ASC and DAPI staining based immunofluorescent microscopy; assay type: functional, cell-based; settings: time 80.0 min
Outline: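 THP-1 cells were LPS-primed, treated with compound, then activated with nigericin. Endogenous ASC was visualized by immunofluorescence microscopy. The proportion of cells with ASC specks was counted, with NLRP3 KO THP-1 cells as comparison.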

THP-1 [2] = assay: Effect on IL-1beta expression in LPS-stimulated human THP-1 cells at 1 uM preincubated for 40 mins followed by LPS stimulation and measured after 3 hrs by Western blot analysis; assay type: functional, cell-based; settings: time 220.0 min
Outline: (§1)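 THP-1 cells were given compound for 40 min, then primed with LPS for 3 h. Medium supernatant was analysed for TNF-α. Cell extracts were immunoblotted for pro-IL-1β and NLRP3.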

[3] = Oral bioavailability in Sprague-Dawley rat at 30 mg/kg measured up to 24 hrs by LC-MS/MS analysis; assay type: ADME, organism-based; settings: in vivo
Outline: (§2)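 Single doses given intravenously (10 mg/kg) or orally (10, 30, 90 mg/kg); plasma levels quantified by LC/MS/MS at multiple time points. Parameters reported as mean values: AUC0–t, CL, Cmax, T1/2, Tmax, and %F based on AUC.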

[4] = biological target: NACHT, LRR and PYD domains-containing protein 3 (Homo sapiens) (UniProt Q96P20); assay: Inhibition of NLRP3 in human THP-1cells assessed as increase in thermal stability at 0.5 to 5 uM at 57 deg C measured by cellular thermal shift assay; settings: dose 0.5-5 µM
Sequence of NACHT, LRR and PYD domains-containing protein 3 (Homo sapiens) (Q96P20 whole entry, the tested form may be a part): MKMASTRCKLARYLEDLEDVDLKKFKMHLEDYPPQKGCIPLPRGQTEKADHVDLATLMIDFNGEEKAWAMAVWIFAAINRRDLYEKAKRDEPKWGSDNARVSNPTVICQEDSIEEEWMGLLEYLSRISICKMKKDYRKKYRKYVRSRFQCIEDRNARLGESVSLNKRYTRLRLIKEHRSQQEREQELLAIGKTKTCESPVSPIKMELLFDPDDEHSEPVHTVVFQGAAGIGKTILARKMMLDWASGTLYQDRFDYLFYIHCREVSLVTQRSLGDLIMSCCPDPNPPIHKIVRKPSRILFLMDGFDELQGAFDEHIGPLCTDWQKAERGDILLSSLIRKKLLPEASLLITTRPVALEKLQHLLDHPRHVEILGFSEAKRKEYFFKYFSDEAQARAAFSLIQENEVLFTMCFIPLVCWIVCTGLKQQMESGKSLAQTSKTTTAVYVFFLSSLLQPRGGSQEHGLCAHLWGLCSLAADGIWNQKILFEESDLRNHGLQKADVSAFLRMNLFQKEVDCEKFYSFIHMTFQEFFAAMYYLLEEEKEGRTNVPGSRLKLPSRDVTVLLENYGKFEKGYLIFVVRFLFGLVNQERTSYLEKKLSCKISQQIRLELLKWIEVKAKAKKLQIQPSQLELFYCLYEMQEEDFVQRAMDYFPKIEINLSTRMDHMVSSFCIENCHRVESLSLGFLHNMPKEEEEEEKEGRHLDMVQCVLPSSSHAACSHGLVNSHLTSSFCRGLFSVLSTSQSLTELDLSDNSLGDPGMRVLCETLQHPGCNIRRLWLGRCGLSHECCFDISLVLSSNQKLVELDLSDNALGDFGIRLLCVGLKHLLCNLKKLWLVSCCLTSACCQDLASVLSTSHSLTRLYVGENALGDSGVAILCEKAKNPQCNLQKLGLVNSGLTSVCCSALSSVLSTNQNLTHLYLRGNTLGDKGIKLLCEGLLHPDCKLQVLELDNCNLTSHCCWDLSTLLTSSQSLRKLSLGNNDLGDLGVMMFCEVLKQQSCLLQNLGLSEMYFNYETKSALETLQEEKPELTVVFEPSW

[5] = biological target: T1, Interferon-inducible protein AIM2 (Homo sapiens) (UniProt O14862); assay: Inhibition of AIM2 inflammasome activation in LPS-induced human THP-1 cells at 1 uM for 40 mins followed by […] stimulation for 6 h by ELISA; assay type: cell-based; settings: time 400.0 min
T1 sequence (whole entry): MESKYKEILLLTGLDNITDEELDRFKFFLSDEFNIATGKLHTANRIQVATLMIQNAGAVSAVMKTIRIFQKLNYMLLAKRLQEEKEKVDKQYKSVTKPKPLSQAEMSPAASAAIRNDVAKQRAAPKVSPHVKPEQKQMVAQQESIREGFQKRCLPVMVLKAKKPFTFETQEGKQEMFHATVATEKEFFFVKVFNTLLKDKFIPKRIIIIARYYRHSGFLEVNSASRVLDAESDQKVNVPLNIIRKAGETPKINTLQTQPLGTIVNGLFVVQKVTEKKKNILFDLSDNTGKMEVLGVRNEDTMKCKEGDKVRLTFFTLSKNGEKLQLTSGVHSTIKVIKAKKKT

[6] = Cmax in Sprague-Dawley rat at 90 mg/kg, po measured up to 24 hrs by LC-MS/MS analysis; assay type: ADME, organism-based; design: route oral, dose 90 mg/kg, time <=24; settings: in vivo; outline: as §2
[7] = Cmax in Sprague-Dawley rat at 10 mg/kg, iv measured up to 24 hrs by LC-MS/MS analysis; assay type: ADME, organism-based; design: route intravenous, dose 10 mg/kg, time <=24; settings: in vivo; outline: as §2
[8] = Half life in Sprague-Dawley rat at 30 mg/kg, po measured up to 24 hrs by LC-MS/MS analysis; assay type: ADME, organism-based; settings: in vivo; outline: as §2
THP-1 [9] = assay: Effect on TNFalpha expression in LPS-stimulated human THP-1 cells preincubated for 40 mins followed by LPS addition and measured after 3 hrs by Western blot analysis; assay type: functional, cell-based; settings: time 220.0 min; outline: as §1
THP-1 [10] = assay: Cytotoxicity against human THP-1 cells assessed as reduction in cell viability at 0.05 to 6.4 uM measured after 90 mins by CCK8 assay; assay type: cell-based; settings: thp-1, 1.5 h, dose 0.05-6.4 µM
Outline: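 THP-1 cells preincubated with compound (0.05–6.4 μM) for 1.5 h; viability read by CCK8 assay.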

[11] = Oral bioavailability in Sprague-Dawley rat at 90 mg/kg measured up to 24 hrs by LC-MS/MS analysis; assay type: ADME, organism-based; settings: in vivo; outline: as §2
THP-1 [12] = assay: Effect on IL-1beta expression in LPS-stimulated human THP-1 cells preincubated for 40 mins followed by LPS addition and measured after 3 hrs by Western blot analysis; assay type: functional, cell-based; settings: time 220.0 min; outline: as §1
[13] = biological target: NACHT, LRR and PYD domains-containing protein 3 (Homo sapiens) (UniProt Q96P20); assay: Inhibition of NLRP3 in human THP-1cells assessed as increase in thermal stability at 100 uM by cellular thermal shift assay
[14] = biological target: NLR family CARD domain-containing protein 4 (Homo sapiens) (UniProt Q9NPP4); assay: Inhibition of NLRC4 inflammasome activation in LPS-induced human THP-1 cells at 1 uM for 40 mins followed by flagellin stimulation for 6 h by ELISA; assay type: cell-based; settings: time 400.0 min
Sequence of NLR family CARD domain-containing protein 4 (Homo sapiens) (Q9NPP4 whole entry, the tested form may be a part): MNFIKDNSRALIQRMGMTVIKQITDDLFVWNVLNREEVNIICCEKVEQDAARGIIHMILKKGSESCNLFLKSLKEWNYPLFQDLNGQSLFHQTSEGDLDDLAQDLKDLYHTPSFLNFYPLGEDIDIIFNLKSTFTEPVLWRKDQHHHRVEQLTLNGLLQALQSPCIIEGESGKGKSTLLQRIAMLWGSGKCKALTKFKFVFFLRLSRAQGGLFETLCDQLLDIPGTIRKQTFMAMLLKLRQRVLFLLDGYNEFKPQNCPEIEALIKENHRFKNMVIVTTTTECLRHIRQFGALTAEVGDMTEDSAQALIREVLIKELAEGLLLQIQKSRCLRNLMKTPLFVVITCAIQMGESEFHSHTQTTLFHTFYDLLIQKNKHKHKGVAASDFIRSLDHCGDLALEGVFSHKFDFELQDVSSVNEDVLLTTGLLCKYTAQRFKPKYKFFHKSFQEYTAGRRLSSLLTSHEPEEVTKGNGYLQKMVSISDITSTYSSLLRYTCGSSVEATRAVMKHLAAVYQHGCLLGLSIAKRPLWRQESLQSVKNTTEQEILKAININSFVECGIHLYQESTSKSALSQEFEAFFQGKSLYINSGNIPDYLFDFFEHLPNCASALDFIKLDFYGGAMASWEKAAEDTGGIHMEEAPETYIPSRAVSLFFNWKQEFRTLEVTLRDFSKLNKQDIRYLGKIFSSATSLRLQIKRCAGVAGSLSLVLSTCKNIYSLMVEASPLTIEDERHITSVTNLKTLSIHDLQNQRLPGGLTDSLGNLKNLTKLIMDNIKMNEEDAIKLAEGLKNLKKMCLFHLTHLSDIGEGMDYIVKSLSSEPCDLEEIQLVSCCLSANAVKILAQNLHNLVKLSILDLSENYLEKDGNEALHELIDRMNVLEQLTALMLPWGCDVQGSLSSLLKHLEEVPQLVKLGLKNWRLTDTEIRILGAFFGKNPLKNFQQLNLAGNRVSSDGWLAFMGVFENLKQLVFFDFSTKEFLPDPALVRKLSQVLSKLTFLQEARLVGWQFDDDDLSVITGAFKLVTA

[15] = Half life in Sprague-Dawley rat at 10 mg/kg, po measured up to 24 hrs by LC-MS/MS analysis; assay type: ADME, organism-based; settings: in vivo; outline: as §2

COc1cc(/C=C/C(=O)c2ccc(F)cc2)c(OC)cc1Br
Activity (THP-1 [1]): Active
Activity (THP-1 [2]): inactive
bioavailability [3]: 4.99%
inhibition [4]: Dose-Dependent Effect
inhibition [5]: inactive
Cmax [6]: 13.6 ng/mL
Cmax [7]: 82 ng/mL
half-life [8]: 7.92 h
Activity (THP-1 [9]): inactive
Activity (THP-1 [10]): Non-Toxic
bioavailability [11]: 2.47%
Activity (THP-1 [12]): inactive
inhibition [13]: Active
inhibition [14]: inactive
half-life [15]: 7.43 h
